Screening results deposited in PubChem by several laboratories.
Sampled rows, rich in hits. Any-hit rate of the full collection: about 1.4%.
Efflux pump inh: antifungal efflux pump inhibition, Nile Red retention | S. cerevisiae Candida pump triplex | inhibition, % at 10 µM | actives 0.44% (n = 330,000) | AID 485275;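 active means plate passing quality check with inhibition over a set limit, or well fluorescence over plate mean plus 4 SD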;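 further: Nile Red retained in pooled yeast measured as flow cytometry median fluorescence; 0% = buffer negative control and 100% = Enniatin B positive control; higher means more Nile Red kept so more efflux inhibition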
IDE act: boosts human insulin-degrading enzyme activity in HEK cells | P14735 | FAbeta-B cleavage, fluorescence polarization; 0% vehicle, 100% cell-free pure enzyme wells | activation, % at 5.96 µM | actives 0.073% (n = 340,000) | AID 493087;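 active means activation above the mean of all tested compounds plus 3 SD, set per screening campaign, cut at about 17% in these data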
Target sequence (P14735 whole entry, looked up): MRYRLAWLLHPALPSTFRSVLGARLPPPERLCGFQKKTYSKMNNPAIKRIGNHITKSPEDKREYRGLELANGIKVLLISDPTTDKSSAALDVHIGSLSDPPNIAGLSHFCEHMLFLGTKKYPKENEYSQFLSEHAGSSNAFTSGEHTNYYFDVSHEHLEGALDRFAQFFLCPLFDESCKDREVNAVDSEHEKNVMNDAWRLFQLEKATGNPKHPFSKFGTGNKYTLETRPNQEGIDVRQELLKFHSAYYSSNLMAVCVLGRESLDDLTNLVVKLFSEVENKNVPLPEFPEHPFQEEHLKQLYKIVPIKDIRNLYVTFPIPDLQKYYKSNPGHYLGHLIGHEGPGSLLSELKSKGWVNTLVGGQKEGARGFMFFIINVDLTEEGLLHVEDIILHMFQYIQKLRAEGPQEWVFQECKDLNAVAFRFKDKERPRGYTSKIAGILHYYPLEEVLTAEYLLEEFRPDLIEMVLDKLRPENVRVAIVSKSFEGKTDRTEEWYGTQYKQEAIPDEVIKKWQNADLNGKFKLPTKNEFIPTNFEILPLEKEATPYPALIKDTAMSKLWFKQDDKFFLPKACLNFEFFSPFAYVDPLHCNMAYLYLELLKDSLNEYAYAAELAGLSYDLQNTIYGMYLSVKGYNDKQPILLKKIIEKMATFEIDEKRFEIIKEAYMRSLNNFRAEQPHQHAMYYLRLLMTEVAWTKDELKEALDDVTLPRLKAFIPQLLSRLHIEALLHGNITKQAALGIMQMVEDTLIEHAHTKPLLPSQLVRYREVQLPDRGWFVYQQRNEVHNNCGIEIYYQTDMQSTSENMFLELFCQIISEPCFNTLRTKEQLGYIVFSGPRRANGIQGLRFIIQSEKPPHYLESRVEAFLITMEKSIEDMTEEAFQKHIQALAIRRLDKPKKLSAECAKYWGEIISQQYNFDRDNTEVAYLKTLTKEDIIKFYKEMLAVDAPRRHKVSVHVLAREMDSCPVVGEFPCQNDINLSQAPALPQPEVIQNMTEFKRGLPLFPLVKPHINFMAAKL
IDE inh: inhibits human insulin-degrading enzyme in HEK cells; inhibition, % at 5.59 µM; actives 0.41% (n = 320,000); AID 434962; FAbetaB cleavage, fluorescence polarization; P14735;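 active means percent inhibition above the average of all tested compounds plus 3 SD, set per screening campaign, cut at about 16% in these data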;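 further: IDE supplied by intact live HEK cells; FP after avidin binding of uncleaved biotin substrate so inhibition keeps polarization high; 0% = DMSO wells and 100% = 60 µM reference IDE inhibitor Ii1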
CR mimetic SO: yeast age-related superoxide inhibition as caloric restriction mimetic; S. cerevisiae aged cells, superoxide DHE fluorescence; stronger effect = lower value; superoxide response (% of plate mean), % at 10 µM; actives 0.18% (n = 330,000); AID 2690;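 active means superoxide response under a set limit, about three screen SD below normal, cut at about 65% in these data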;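 further: yeast aged for seven days with compound at 30 °C before DHE staining; 100% = average MFI of all compound-treated wells on the plate with controls excluded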
Tb MetRS inh: Trypanosoma brucei MetRS inhibition; purified T. brucei MetRS, ATP depletion, Kinase-Glo luminescence; inhibition, % at 11.9 µM; actives 0.4% (n = 360,000); AID 624268;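 active means inhibition above a per-plate cutoff of the control wells' mean inhibition plus 3 SD, cut at about 5.5% in these data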;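 further: 0% = DMSO wells median and 100% = median of wells with control inhibitor compound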
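System: purified T. brucei MetRS enzyme / Detection: Kinase-Glo luciferase luminescence reporting remaining unconsumed ATP / Medium: HEPES buffer with MgCl2, KCl, DTT, spermine, BSA, pyrophosphatase / Replication: singlicate, one well per compound / Evaluation: percent inhibition relative to median high and low control wells / Schedule: 2 h aminoacylation at 25 °C after 15 min preincubation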
HDAC3 inh: human HDAC3 inhibition; actives 0.15% (n = 320,000); recombinant HDAC3, fluorogenic peptide/trypsin coupled, fluorescence; O15379; inhibition, % at 8.3 µM; in the data active means inhibition above about 26%, passing the limit was not always enough; inconclusive means no clear call, values can overlap the other calls
IDE inh confirm: cellular human IDE inhibition, confirmation | AID 435028 | shares compounds with IDE inh | inhibition, % at 5.59 µM | HEK cells, FAbetaB cleavage, fluorescence polarization | actives 51% (n = 1,200);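 active means mean inhibition across triplicate wells above the cutoff set by the earlier primary insulin-degrading enzyme screen, cut at about 16% in these data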;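 further: 0% = DMSO wells and 100% = 60 µM reference IDE inhibitor Ii1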
HEK cytotox: HEK cell cytotoxicity, counter-screen for IDE inhibitors; HEK293 cytotoxicity, ATP luminescence; shares compounds with IDE inh; AID 449730; actives 28% (n = 1,200); inhibition, % at 5.59 µM; in the data active means inhibition above about 22%;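 further: 0% = vehicle wells and 100% = reference cytotoxic drug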
Yeast cmpd fluor: flagged as fluorescent in efflux inhibitor counter-screen | shares compounds with Efflux pump inh | S. cerevisiae AD/pABC3, compound fluorescence, flow cytometry | fluorescence ratio to DMSO, % at 10 µM | actives 4% (n = 1,700) | AID 588517;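 active means fluorescence ratio to DMSO above its plate's cutoff, the plate mean ratio plus 5 SD, cut at about 210% in these data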;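 further: unstained yeast with no Nile Red so the signal is compound autofluorescence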
CaMdr1 efflux inh: inhibitors of Candida albicans Mdr1 efflux pump; shares compounds with Efflux pump inh; S. cerevisiae AD/CaMDR1, Nile Red efflux, flow cytometry; inhibition, % at 10 µM; actives 1% (n = 1,700); AID 588518; in the data active means inhibition above about 26%;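 further: 0% = DMSO vehicle and 100% = reference inhibitor; higher means more Nile Red retained so more efflux inhibition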
CaCdr2 efflux inh: blocks the Candida albicans Cdr2 efflux pump in yeast; AID 588520; S. cerevisiae AD/CaCDR2, Nile Red retention, flow cytometry; shares compounds with Efflux pump inh; actives 4% (n = 1,700); Nile Red retention ratio vs DMSO, % at 10 µM; in the data active means Nile Red retention ratio vs DMSO above about 190%;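 further: higher ratio means more blocking of Cdr2 efflux of the dye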
Cdr1 pump inh: Candida Cdr1 efflux pump inhibition. shares compounds with Efflux pump inh. actives 1% (n = 1,700). S. cerevisiae AD/CaCDR1, Nile Red efflux, flow cytometry. inhibition, % at 10 µM;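 active means inhibition above the screen-wide mean plus twice its standard deviation, cut at about 32% in these data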
The depositor's hits bear a star.

`CCc1cccc(C)c1NC(=O)C1CC(=O)N(C2CCCC2)C1` (stereo unspecified) gave Efflux pump inh 0.0, IDE act 1.8, IDE inh -1.7, CR mimetic SO 115.0, Tb MetRS inh -0.5 and HDAC3 inh -9.3.
`CC[n+]1ccc(/C=C/c2c[nH]c3ccccc23)cc1` gave Efflux pump inh 2.3*, IDE act -14.1, IDE inh 24.2*, CR mimetic SO 109.2, Tb MetRS inh -1.2, HDAC3 inh 9.4, IDE inh confirm 40.9*, HEK cytotox 70.5*, Yeast cmpd fluor 216.8, CaMdr1 efflux inh 3.2, CaCdr2 efflux inh 101.7 and Cdr1 pump inh 0.5.
`CC1(C(=O)Nc2ccc3c(c2)OCCO3)CN(S(C)(=O)=O)CC(=O)N1Cc1cccs1` (stereo unspecified) gave Tb MetRS inh -0.7.
For Cc1ccc2nc(/C(C#N)=C\c3ccc(N4CCOCC4)o3)[nH]c2c1 the results were Efflux pump inh 0.5*, IDE act -138.6, IDE inh 48.5*, CR mimetic SO 105.3, Tb MetRS inh 0.2, HDAC3 inh 8.8, IDE inh confirm 25.9*, HEK cytotox 26.6*, Yeast cmpd fluor 128.2, CaMdr1 efflux inh 0.3, CaCdr2 efflux inh 131.4 and Cdr1 pump inh -0.1.
`Cn1ccc(C(=O)Nc2sc3c(c2C#N)CCC3)n1` gave Efflux pump inh 0.0, IDE act 4.7, IDE inh 8.7, CR mimetic SO 89.2, Tb MetRS inh -0.1, HDAC3 inh 0.7, Yeast cmpd fluor 105.7, CaMdr1 efflux inh -0.7, CaCdr2 efflux inh 97.5 and Cdr1 pump inh -0.1.
Screening Cc1ccccc1COCCN1CCN(S(=O)(=O)c2ccccc2)CCC1=O returned Efflux pump inh -0.2, IDE act 2.2, IDE inh -2.8, CR mimetic SO 100.2, Tb MetRS inh -0.2 and HDAC3 inh 6.4.
For O=C1/C(=C\c2ccc(O)cc2)SC(=S)N1/N=C/c1ccc(O)cc1 the results were Efflux pump inh 0.2, IDE act -159.7, IDE inh 75.0*, CR mimetic SO 84.8, Tb MetRS inh 2.0, HDAC3 inh -0.9, IDE inh confirm 98.2*, HEK cytotox 10.7, Yeast cmpd fluor 96.6, CaMdr1 efflux inh -0.3, CaCdr2 efflux inh 106.3 and Cdr1 pump inh 0.0.
For O=C(c1cnc(Cc2c[nH]c3ccccc23)c(I)c1)N1CCCCC1 the results were Tb MetRS inh 0.6.
For O=C(Nc1ccccc1)/C(=C\c1ccccc1)NC(=O)c1ccco1 the results were Efflux pump inh 0.0, IDE inh 5.1, CR mimetic SO 92.3, Tb MetRS inh -0.8 and HDAC3 inh 1.2.
CN1/C(=C\C=C2/SC(=S)NC2=O)C(C)(C)c2ccccc21 was read as Efflux pump inh 0.8*, IDE act -131.8, IDE inh 115.8*, CR mimetic SO 119.5, Tb MetRS inh -0.9, HDAC3 inh 5.0, IDE inh confirm 151.6*, HEK cytotox 37.7*, Yeast cmpd fluor 169.7, CaMdr1 efflux inh 1.7, CaCdr2 efflux inh 188.0 and Cdr1 pump inh 0.6.
O=C(NCc1n[nH]c(=S)n1-c1ccc(Br)cc1)c1ccc(S(=O)(=O)N2CCCCC2)cc1 was read as Efflux pump inh 0.0, IDE act 0.9, IDE inh 1.6, CR mimetic SO 85.5, Tb MetRS inh -0.1 and HDAC3 inh -3.7.
Screening COC(=O)C1=C(C)N=c2s/c(=C/c3ccoc3)c(=O)n2C1c1ccccc1 (stereo unspecified) returned Efflux pump inh 0.5*, IDE act -9.5, IDE inh 27.8*, CR mimetic SO 99.3, Tb MetRS inh 0.6, HDAC3 inh 0.2, IDE inh confirm 28.6*, HEK cytotox 14.0, Yeast cmpd fluor 140.0, CaMdr1 efflux inh 0.4, CaCdr2 efflux inh 120.5 and Cdr1 pump inh 0.1.
For CN(C)c1ccc(/C=C/C(=O)c2c(O)c3ccccc3oc2=O)cc1 the results were Efflux pump inh 1.4*, IDE act -71.0, IDE inh 24.9*, CR mimetic SO 95.8, Tb MetRS inh -0.6, HDAC3 inh 1.7, IDE inh confirm 36.5*, HEK cytotox 4.8, Yeast cmpd fluor 182.0, CaMdr1 efflux inh 1.5, CaCdr2 efflux inh 222.7* and Cdr1 pump inh 1.0.
For C/C(=N\Nc1ncnc2sc(C)c(C)c12)c1ccccn1 the results were Efflux pump inh 30.1*, IDE act -16.2, IDE inh 47.8*, CR mimetic SO 35.8*, Tb MetRS inh -0.9, HDAC3 inh 12.9, IDE inh confirm 35.7*, HEK cytotox 118.2*, Yeast cmpd fluor 79.8, CaMdr1 efflux inh -0.2, CaCdr2 efflux inh 134.9 and Cdr1 pump inh 4.7.
For O=C(NCc1ccc(F)cc1)c1cc(C2CCCN(C(=O)c3ccccn3)C2)on1 (stereo unspecified) the results were Tb MetRS inh 0.0.
`CCOc1ccc(S(=O)(=O)NCCC(=O)OCC(=O)c2ccc(NC(C)=O)cc2)cc1` gave Efflux pump inh -0.1, IDE act 1.6, IDE inh 0.1, CR mimetic SO 106.2 and Tb MetRS inh -0.3.
C1N2CN3CN1CN(C2)C3 was read as Efflux pump inh -0.1, IDE act 3.2, IDE inh -2.7, CR mimetic SO 96.9, Tb MetRS inh -0.6 and HDAC3 inh -2.4.
`O=C1Nc2ccccc2/C1=C/c1cnc(-c2ccccc2)[nH]1` gave Efflux pump inh 0.8*, IDE act -31.6, IDE inh 32.3*, CR mimetic SO 90.4, Tb MetRS inh -0.1, HDAC3 inh -1.5, IDE inh confirm 29.7*, HEK cytotox 8.9, Yeast cmpd fluor 111.2, CaMdr1 efflux inh 0.1, CaCdr2 efflux inh 435.2* and Cdr1 pump inh 0.6.
